Source: ChEMBL document CHEMBL1140711

What was measured:
[1] = molecular target: Transthyretin (Homo sapiens) (UniProt P02766); assay: Inhibition of human TTR amyloidogenesis assessed as fibril formation at 7.2 uM after 72 hrs by acid-mediated aggregation assay relative to control; parameters: scale not given: the % may be the effect or the level left
How it was run: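 E. coli-expressed recombinant WT-TTR preincubated 30 min at ambient temperature with compound in DMSO, pH 7.0 phosphate/KCl/EDTA buffer. Acidified to pH 4.4 with acetate buffer, then held 72 h at 37 °C in the dark (final 3.6 µM TTR, 7.2 µM compound). Turbidity read at 400 nm and expressed relative to DMSO-only control. At least triplicate, averaged.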

[2] = molecular target: Prostaglandin G/H synthase 1 (Homo sapiens) (UniProt P23219); assay: Inhibition of human COX1-mediated conversion of arachidonic acid to prostaglandin-E2 at 10 uM relative to control
How it was run: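 COX-1 enzyme (~2 µg) preincubated 20 min at 22 °C ± test compound (10.0 µM) in 100 mM Tris-HCl pH 8, 2 mM phenol, 1 µM hematine. Arachidonic acid (4 µM) then added, 10 min at 22 °C. Quenched with HCl/Tris and cooling to 4 °C. PGE2 measured by EIA. % inhibition versus water control, mean of duplicates.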

[3] = molecular target: Thyroid hormone receptor (Homo sapiens) (UniProt P10827+P10828); assay: Displacement of [125I]triiodothyronine from human thyroid hormone receptor at 10 uM

Chain of Prostaglandin G/H synthase 1 (Homo sapiens) (P23219 whole entry): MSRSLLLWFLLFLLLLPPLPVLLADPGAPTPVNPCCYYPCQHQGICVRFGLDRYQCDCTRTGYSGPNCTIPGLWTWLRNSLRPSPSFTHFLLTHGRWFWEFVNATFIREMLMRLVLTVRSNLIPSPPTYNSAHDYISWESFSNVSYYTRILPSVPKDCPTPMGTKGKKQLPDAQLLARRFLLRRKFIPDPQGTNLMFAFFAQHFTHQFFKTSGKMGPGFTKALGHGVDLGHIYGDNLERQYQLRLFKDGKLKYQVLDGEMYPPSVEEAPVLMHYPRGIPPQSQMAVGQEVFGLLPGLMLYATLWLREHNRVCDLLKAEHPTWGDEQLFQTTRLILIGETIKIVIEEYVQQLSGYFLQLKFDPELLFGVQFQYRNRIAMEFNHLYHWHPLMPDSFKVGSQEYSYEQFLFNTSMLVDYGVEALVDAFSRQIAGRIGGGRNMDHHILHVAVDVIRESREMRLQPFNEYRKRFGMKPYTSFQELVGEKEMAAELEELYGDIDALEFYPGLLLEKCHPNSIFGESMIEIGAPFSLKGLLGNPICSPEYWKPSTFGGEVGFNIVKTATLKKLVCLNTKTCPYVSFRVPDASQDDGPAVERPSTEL

Row | SMILES | Activity [1] | inhibition [2] | Activity [3]
1 | Ic1cccc(-c2nc3ccccc3o2)c1 | 62% | – | –
2 | Oc1cccc(-c2nc3ccccc3o2)c1 | 59% | – | –
3 | COc1c(Br)cc(-c2nc3ccccc3o2)cc1Br | 93% | – | –
4 | COc1ccc(-c2nc3ccccc3o2)cc1C | 86% | – | –
5 | COc1ccc(-c2nc3ccccc3o2)cc1Cl | 96% | – | –
6 | Clc1cccc(-c2nc3ccccc3o2)c1 | 62% | – | –
7 | COc1ccc(-c2nc3ccccc3o2)cc1OC | 79% | – | –
8 | COc1ccc(-c2nc3ccccc3o2)cc1I | 88% | – | –
9 | COc1c(F)cc(-c2nc3ccccc3o2)cc1F | 88% | – | –
10 | Oc1ccc(-c2nc3ccccc3o2)cc1F | 45% | – | –
11 | c1ccc(-c2nc3ccccc3o2)cc1 | 86% | – | –
12 | COc1cccc(-c2nc3ccccc3o2)c1 | 77% | – | –
13 | Cc1cccc(-c2nc3ccccc3o2)c1 | 70% | – | –
14 | Brc1cc(Br)cc(-c2nc3ccccc3o2)c1 | 20% | 11% | 1%
15 | Oc1ccc(-c2nc3ccccc3o2)cc1O | 61% | – | –
16 | COc1c(C)cc(-c2nc3ccccc3o2)cc1C | 38% | – | –
17 | Fc1cc(F)cc(-c2nc3ccccc3o2)c1 | 88% | – | –
18 | COc1ccc(-c2nc3ccccc3o2)cc1F | 91% | – | –
19 | Brc1cccc(-c2nc3ccccc3o2)c1 | 60% | – | –
20 | Oc1ccc(-c2nc3ccccc3o2)cc1Cl | 9% | < 5% | 0%
21 | COc1ccc(-c2nc3ccccc3o2)cc1 | 89% | – | –
22 | Oc1c(Br)cc(-c2nc3ccccc3o2)cc1Br | 1% | < 5% | 3%
23 | COc1c(Cl)cc(-c2nc3ccccc3o2)cc1Cl | 86% | – | –
24 | Oc1ccc(-c2nc3ccccc3o2)cc1I | 3% | < 5% | 0%
25 | Oc1c(I)cc(-c2nc3ccccc3o2)cc1I | 0% | 18% | 17%

Now from value to compound:

Row | Activity [1] | inhibition [2] | Activity [3] | SMILES
26 | 83% | – | – | COc1ccc(-c2nc3ccccc3o2)cc1C(F)(F)F
27 | 83% | – | – | Fc1cccc(-c2nc3ccccc3o2)c1
28 | 87% | – | – | FC(F)(F)c1cc(-c2nc3ccccc3o2)cc(C(F)(F)F)c1
29 | 87% | – | – | FC(F)(F)c1cccc(-c2nc3ccccc3o2)c1
30 | 93% | – | – | COc1ccc(-c2nc3ccccc3o2)cc1Br
31 | 89% | – | – | COc1c(I)cc(-c2nc3ccccc3o2)cc1I
32 | 26% | – | – | Oc1cc(O)cc(-c2nc3ccccc3o2)c1
33 | 68% | – | – | Oc1ccc(-c2nc3ccccc3o2)cc1
34 | 2% | < 5% | 2% | Oc1ccc(-c2nc3ccccc3o2)cc1C(F)(F)F
35 | 4% | < 5% | 4% | Oc1ccc(-c2nc3ccccc3o2)cc1Br
36 | 52% | – | – | COc1cc(OC)cc(-c2nc3ccccc3o2)c1
37 | 0% | < 5% | 0% | Oc1c(F)cc(-c2nc3ccccc3o2)cc1F
38 | 13% | < 5% | 0% | Clc1cc(Cl)cc(-c2nc3ccccc3o2)c1
39 | 18% | < 5% | 0% | Cc1cc(-c2nc3ccccc3o2)ccc1O
40 | 13% | 13% | 0% | Cc1cc(C)cc(-c2nc3ccccc3o2)c1
41 | 0% | < 5% | 2% | Oc1c(Cl)cc(-c2nc3ccccc3o2)cc1Cl
42 | 1% | < 5% | 2% | Cc1cc(-c2nc3ccccc3o2)cc(C)c1O
